The text below walks through data of ChEMBL document CHEMBL4028845, “Design, Synthesis, and Properties of a Potent Inhibitor of Pseudomonas aeruginosa Deacetylase LpxC” (J Med Chem, 2017).

Data set [1] deals with T1, UDP-3-O-acyl-N-acetylglucosamine deacetylase (Pseudomonas aeruginosa (strain ATCC 15692 / PAO1 / 1C / PRS 101 / LMG12228), UniProt P47205).
T1 sequence (P47205 whole entry): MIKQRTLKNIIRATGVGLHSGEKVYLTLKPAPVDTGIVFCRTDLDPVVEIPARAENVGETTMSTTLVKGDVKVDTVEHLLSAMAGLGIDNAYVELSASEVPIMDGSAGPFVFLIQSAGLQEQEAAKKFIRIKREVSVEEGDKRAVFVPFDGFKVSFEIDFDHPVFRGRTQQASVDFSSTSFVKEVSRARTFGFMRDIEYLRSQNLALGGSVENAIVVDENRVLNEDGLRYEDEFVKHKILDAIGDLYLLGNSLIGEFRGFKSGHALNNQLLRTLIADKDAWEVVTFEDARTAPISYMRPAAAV
The data set is described as follows: Inhibition of Pseudomonas aeruginosa LpxC using UDP-3-O-(R-hydroxydecanoyl)-N-acetylglucosamine as substrate preincubated for 30 mins followed by substrate addition measured after 20 mins by LC-MS/MS analysis.

The test system of data set [2] is Pseudomonas aeruginosa. The data set is described as follows: Antibacterial activity against mexAB-oprM deficient Pseudomonas aeruginosa K1119 after 18 to 24 hrs. Type of data set: functional. Summed up:
(§1)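 Broth MIC per CLSI guidelines in cation-adjusted Mueller Hinton broth. Compounds were dissolved and serially diluted in DMSO (carbapenems in water) before addition to plates. Incubation was at 37 °C for 18−24 h. MIC is the lowest concentration preventing visible growth. MIC50/MIC90 are the concentrations inhibiting 50% or 90% of isolates tested.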

The test system of data set [3] is Pseudomonas aeruginosa. The data set is described as follows: Antibacterial activity against hypersusceptible Pseudomonas aeruginosa Z61 after 18 to 24 hrs. The data set is classed as functional. In short, it runs like this: as §1
Data set [4] deals with Pseudomonas aeruginosa. The data set is described as follows: Antibacterial activity against Pseudomonas aeruginosa PAO1 K767 after 18 to 24 hrs. Type of data set: functional. Summed up: as §1
The test system of data set [5] is Pseudomonas aeruginosa. The data set is described as follows: Antibacterial activity against Pseudomonas aeruginosa clinical isolate after 18 to 24 hrs. Type of data set: functional.
Data set [6] can be described thus: Solubility of the compound at pH 6.8 by high throughput screening assay. The note with it: buffer. The data set is classed as physicochemical.
Data set [7] is described as follows: Cytotoxicity against human K562 cells assessed as reduction in cell viability after 72 hrs by WST1 assay. The data set is classed as cell-based. Summed up: (§2)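 Cells were grown and assayed in medium with 10% heat-inactivated FBS and exposed to compound for 72 h. Metabolic activity was read as WST-1 cleavage to formazan at A450, with puromycin as positive control. CC50 (50% reduction in viability) was calculated from dose-response curves.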

The nature of data set [8]: Cytotoxicity against human HepG2 cells assessed as reduction in cell viability after 72 hrs by WST1 assay. Type of data set: cell-based. In short, it runs like this: as §2
On the technique in general: Tetrazolium dyes change colour on reduction, which living cells bring about.

Data set [9] can be described thus: Protein binding in human plasma. Type of data set: ADME, cell-free. Particulars: read-out: PPB (converted).
The nature of data set [10]: Protein binding in rat plasma. The data set is classed as ADME, cell-free. Particulars: read-out: PPB (converted).
The nature of data set [11]: Protein binding in mouse plasma. The data set is classed as ADME, cell-free. Particulars: read-out: PPB (converted).

SMILES strings stand for the structures. ≈ marks a conversion by molar mass, not a printed value.

In [1], `CC#CCOc1ccc(C(=O)N[C@H](C(=O)NO)[C@H](C)N)cc1` showed an IC50 of 16.4 nM. For the same compound, the minimal inhibitory concentration (MIC) amounted to 0.5 µg/mL (≈ 1.64 µM) in the data set on Pseudomonas aeruginosa [2], 1 µg/mL (≈ 3.28 µM) in the data set with Pseudomonas aeruginosa [3] and 1 µg/mL (≈ 3.28 µM) in the data set with Pseudomonas aeruginosa [4].

In the data set on Pseudomonas aeruginosa [5], `C[C@@H](O)[C@H]1C(=O)N2C(C(=O)O)=C(SCCNC=N)C[C@H]12` [IMIPENEM ANHYDROUS] showed an MIC50 of 2 µg/mL (≈ 6.68 µM) and an MIC90 of 16 µg/mL (≈ 53.4 µM).

For `C[C@@H](NCC(=O)N1CCNC(=O)C1)[C@H](NC(=O)c1ccc(C#Cc2ccccc2)cc1)C(=O)NO`, the IC50 in data set [1] is 4.19 nM. In addition, the MIC turned out to be 0.5 µg/mL (≈ 1.05 µM) against Pseudomonas aeruginosa [2], 4 µg/mL (≈ 8.38 µM) against Pseudomonas aeruginosa [3] and 32 µg/mL (≈ 67 µM) in the data set on Pseudomonas aeruginosa [4]. In [6], this compound displayed a solubility of 0.392 µM. Moreover, the CC50 at 72 h in data set [7] was over 100000 nM.

As to `CC#CCOc1ccc(C(=O)N[C@H](C(=O)NO)[C@@H](C)N)cc1`, the CC50 at 72 h in data set [8] and in [7] was over 419000 nM in each case. The same compound gave an IC50 in [1] of 19.7 nM. Also, the MIC in the data set on Pseudomonas aeruginosa [2] came out at 0.25 µg/mL (≈ 0.819 µM); in the data set with Pseudomonas aeruginosa [3], 0.5 µg/mL (≈ 1.64 µM); in the data set with Pseudomonas aeruginosa [4], 2 µg/mL (≈ 6.55 µM). In addition, in data set [6] (read-out: solubility), the solubility was found to be 295 µg/mL.

The compound `C[C@@H](N)[C@H](NC(=O)c1ccc(C#Cc2ccccc2)cc1)C(=O)NO` showed an IC50 in [1] of 3.56 nM. The fraction unbound was 0.081 in data set [9], 0.072 in [10] and 0.086 in [11]. The figures for the MIC in the data set on Pseudomonas aeruginosa [2], against Pseudomonas aeruginosa [3] and against Pseudomonas aeruginosa [4] were 0.25 µg/mL (≈ 0.741 µM), 0.25 µg/mL (≈ 0.741 µM) and 1 µg/mL (≈ 2.96 µM), respectively. The CC50 at 72 h in [7] worked out at 29500 nM.

In the data set with Pseudomonas aeruginosa [5], `CC1(C)S[C@@H]2[C@H](NC(=O)[C@H](C(=O)O)c3ccsc3)C(=O)N2[C@H]1C(=O)O` [TICARCILLIN] registered an MIC50 of 128 µg/mL (≈ 333 µM) and an MIC90 of over 128 µg/mL.

As to `C[C@@H](N)[C@H](NC(=O)COc1ccc(N2CCCC2=O)cc1)C(=O)NO`, the IC50 in data set [1] is 342 nM. Besides, the MIC against Pseudomonas aeruginosa [2], in the data set on Pseudomonas aeruginosa [3] and against Pseudomonas aeruginosa [4] was over 128 µg/mL throughout.

`CC#CCOc1ccc(C(=O)NC(C(=O)NO)C(C)(C)N)cc1` (racemic): the results for the MIC in the data set on Pseudomonas aeruginosa [2], with Pseudomonas aeruginosa [3] and against Pseudomonas aeruginosa [4] were 0.25 µg/mL (≈ 0.783 µM), 0.25 µg/mL (≈ 0.783 µM) and 2 µg/mL (≈ 6.26 µM), respectively.

As to `CC#CCOc1ccc(C(=O)N[C@H](C(=O)NO)[C@H](N)C2CC2)cc1`, the IC50 in [1] is 362 nM. In addition, the MIC with Pseudomonas aeruginosa [2] came out at 2 µg/mL (≈ 6.04 µM); against Pseudomonas aeruginosa [3], 4 µg/mL (≈ 12.1 µM); in the data set with Pseudomonas aeruginosa [4], 32 µg/mL (≈ 96.6 µM).

With `C[C@@H](N)[C@H](NC(=O)c1ccc(OC(C)(C)C)cc1)C(=O)NO`, the IC50 in [1] is 268 nM. Moreover, the MIC came to 1 µg/mL (≈ 3.23 µM) against Pseudomonas aeruginosa [2], 4 µg/mL (≈ 12.9 µM) in the data set with Pseudomonas aeruginosa [3] and 32 µg/mL (≈ 103 µM) against Pseudomonas aeruginosa [4].

In the case of `CC#CCOc1ccc(C(=O)N[C@H](C(=O)NO)[C@@H](N)C(F)(F)F)cc1`, half-maximal inhibition in [1] (IC50) was put at 39 nM. Moreover, the MIC against Pseudomonas aeruginosa [2] worked out at 0.25 µg/mL (≈ 0.696 µM); against Pseudomonas aeruginosa [3], 1 µg/mL (≈ 2.78 µM); in the data set on Pseudomonas aeruginosa [4], 16 µg/mL (≈ 44.5 µM).

Take `NCC[C@H](O)C(=O)N[C@@H]1C[C@H](N)[C@@H](O[C@H]2O[C@H](CN)[C@@H](O)[C@H](O)[C@H]2O)[C@H](O)[C@H]1O[C@H]1O[C@H](CO)[C@@H](O)[C@H](N)[C@H]1O` [AMIKACIN]: in the data set on Pseudomonas aeruginosa [5], the MIC50 amounted to 16 µg/mL (≈ 27.3 µM) and the MIC90 was over 128 µg/mL.

In the data set with Pseudomonas aeruginosa [5], `CC(C)(O/N=C(\C(=O)N[C@@H]1C(=O)N2C(C(=O)[O-])=C(C[n+]3ccccc3)CS[C@H]12)c1csc(N)n1)C(=O)O` [CEFTAZIDIME] returned an MIC50 of 4 µg/mL (≈ 7.32 µM) and an MIC90 of over 128 µg/mL.

Take `CCc1ccc(-c2ccc(C(=O)N[C@H](C(=O)NO)[C@@H](C)NCC(=O)N3CCNC(=O)C3)cc2)cc1`: the MIC was 0.125 µg/mL (≈ 0.26 µM) with Pseudomonas aeruginosa [2], 1 µg/mL (≈ 2.08 µM) in the data set on Pseudomonas aeruginosa [3] and 16 µg/mL (≈ 33.2 µM) against Pseudomonas aeruginosa [4].

A word on the IC50: it is the concentration that gives 50% inhibition. Lower therefore signals inhibition by little substance. What is called MIC is the smallest concentration in the dilution series that meets the test's criterion for growth inhibition. Lower therefore signals inhibition by little substance. Usually MIC50 stands for an inhibitory concentration at the 50% level, which refers to growth in some studies and to a panel of isolates in others. A higher MIC50 goes with lower susceptibility. For orientation: MIC90 means the lowest concentration that inhibits either 90% of growth or 90% of the strains tested, depending on the study. High values mean lower susceptibility, low ones higher susceptibility. One may read the solubility as how much of the substance goes into solution per volume. The term CC50 denotes the concentration that lowers cell viability or growth by half.
